Measurements: ChEMBL document CHEMBL1134769, “Potent and selective nonpeptide inhibitors of caspases 3 and 7” (J Med Chem, 2001)

Tests used:
Caspase-1 = molecular target: T1, Caspase-1 (Homo sapiens, UniProt P29466); assay: Inhibitory activity against caspase-1; details: read-out: Ki app
T1 sequence (P29466 whole entry): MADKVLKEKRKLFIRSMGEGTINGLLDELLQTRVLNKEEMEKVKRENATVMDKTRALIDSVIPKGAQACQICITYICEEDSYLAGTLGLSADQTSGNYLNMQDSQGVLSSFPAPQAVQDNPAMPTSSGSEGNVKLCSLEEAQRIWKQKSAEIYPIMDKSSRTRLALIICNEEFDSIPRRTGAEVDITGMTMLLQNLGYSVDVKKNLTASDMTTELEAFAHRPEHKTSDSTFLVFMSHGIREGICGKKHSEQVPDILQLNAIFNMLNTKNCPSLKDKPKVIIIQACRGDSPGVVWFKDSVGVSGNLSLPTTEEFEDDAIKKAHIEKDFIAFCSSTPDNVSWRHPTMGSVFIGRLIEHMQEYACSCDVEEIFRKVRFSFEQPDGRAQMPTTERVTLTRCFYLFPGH
In short: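 Recombinant full-length human caspase 1, ~10 units/assay, in 25 mM K+HEPES pH 7.5 with 10% sucrose, 0.1% CHAPS and 5 mM β-mercaptoethanol. Substrate 10 μM Ac-YVAD-AMC. AMC read at 360/460 nm, 30 °C, with 5% final DMSO. Single-dose screen (typically 5–50 μM), followed by IC50 curves for active compounds.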

Caspase-8 = Caspase-8 (Homo sapiens, UniProt Q14790); assay: Inhibitory activity against Caspase-8; details: read-out: Ki app
Chain of Caspase-8 (Q14790 217-374 limits assumed): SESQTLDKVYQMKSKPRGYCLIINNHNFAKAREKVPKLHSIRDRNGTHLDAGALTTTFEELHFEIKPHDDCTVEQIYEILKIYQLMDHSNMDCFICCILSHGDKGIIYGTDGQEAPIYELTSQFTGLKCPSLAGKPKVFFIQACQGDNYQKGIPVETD
Chain of Caspase-8 (Q14790 385-479 limits assumed): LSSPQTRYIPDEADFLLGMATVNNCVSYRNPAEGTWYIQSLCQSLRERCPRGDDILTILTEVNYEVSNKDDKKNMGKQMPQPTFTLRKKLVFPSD
In short: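 Recombinant full-length human caspase 8, ~10 units/assay, in Na+MOPS pH 7.5 with 10% glycerol, 0.25 mM EDTA and 5 mM β-mercaptoethanol. Substrate 10 μM Ac-IETD-AMC. Fluorescence at 360/460 nm, 30 °C, 5% final DMSO. Compounds screened at a single dose (typically 5–50 μM), then full IC50 curves for actives.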

Caspase-9 = molecular target: T2, Caspase-9 (Homo sapiens, UniProt P55211); assay: Inhibitory activity against Caspase-9; details: read-out: Ki app
T2 sequence (P55211 whole entry): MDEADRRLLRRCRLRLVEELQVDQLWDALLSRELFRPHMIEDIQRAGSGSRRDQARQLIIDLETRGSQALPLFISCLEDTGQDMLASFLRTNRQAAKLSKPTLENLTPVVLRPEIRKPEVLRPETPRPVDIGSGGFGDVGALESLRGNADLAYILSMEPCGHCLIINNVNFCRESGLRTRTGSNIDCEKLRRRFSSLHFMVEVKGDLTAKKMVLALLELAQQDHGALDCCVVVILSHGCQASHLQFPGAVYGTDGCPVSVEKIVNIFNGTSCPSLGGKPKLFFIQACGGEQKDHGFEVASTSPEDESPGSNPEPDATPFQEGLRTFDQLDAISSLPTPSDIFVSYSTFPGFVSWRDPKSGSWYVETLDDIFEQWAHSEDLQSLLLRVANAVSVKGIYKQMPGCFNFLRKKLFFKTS

Caspase-4 = molecular target: T3, Caspase-4 (Homo sapiens, UniProt P49662); assay: Inhibitory activity against caspase-4; details: read-out: Ki app
T3 sequence (P49662 whole entry): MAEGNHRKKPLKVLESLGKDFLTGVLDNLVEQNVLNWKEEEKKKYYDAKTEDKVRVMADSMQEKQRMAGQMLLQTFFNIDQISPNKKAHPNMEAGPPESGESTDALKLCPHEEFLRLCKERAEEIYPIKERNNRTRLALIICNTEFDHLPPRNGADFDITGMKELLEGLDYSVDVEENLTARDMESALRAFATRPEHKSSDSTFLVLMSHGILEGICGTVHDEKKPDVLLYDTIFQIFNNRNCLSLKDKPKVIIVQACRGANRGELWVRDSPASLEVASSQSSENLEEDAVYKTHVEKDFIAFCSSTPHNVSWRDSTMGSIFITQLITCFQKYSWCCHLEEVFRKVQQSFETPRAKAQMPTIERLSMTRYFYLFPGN
In short: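 Recombinant full-length human caspase 4, ~10 units/assay, in potassium acetate pH 5.8 with 1 mM EDTA, 10% sucrose, 0.1% CHAPS and 5 mM β-mercaptoethanol. Substrate 100 μM Ac-LEED-AMC. Read at 360/460 nm, 30 °C, 5% final DMSO. Single-dose screen (typically 5–50 μM), then IC50 curves for actives.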

Caspase-7 = molecular target: T4, Caspase-7 (Homo sapiens, UniProt P55210); assay: Inhibitory activity against Caspase-7; details: read-out: Ki app
T4 sequence (P55210 whole entry): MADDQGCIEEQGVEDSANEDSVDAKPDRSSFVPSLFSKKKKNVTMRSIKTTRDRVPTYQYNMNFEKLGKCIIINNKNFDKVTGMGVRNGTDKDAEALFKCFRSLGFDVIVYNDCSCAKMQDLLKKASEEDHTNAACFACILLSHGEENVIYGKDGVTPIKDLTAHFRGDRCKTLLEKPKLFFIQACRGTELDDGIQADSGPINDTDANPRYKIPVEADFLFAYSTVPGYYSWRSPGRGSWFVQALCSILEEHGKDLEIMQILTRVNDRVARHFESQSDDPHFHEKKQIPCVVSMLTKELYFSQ
In short: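 Recombinant full-length human caspase 3 or 7, ~10 units/assay (1 unit = 1 pmol AMC/min). Substrate 10 μM Ac-DEVD-AMC. AMC fluorescence at 360/460 nm, 30 °C, with 5% final DMSO. Single-dose screen (typically 5–50 μM), then IC50 curves; repeated IC50s had CVs typically <30%.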

Caspase-3 = molecular target: T5, Caspase-3 (Homo sapiens, UniProt P42574); assay: Inhibition of recombinant human caspase-3
T5 sequence (P42574 whole entry): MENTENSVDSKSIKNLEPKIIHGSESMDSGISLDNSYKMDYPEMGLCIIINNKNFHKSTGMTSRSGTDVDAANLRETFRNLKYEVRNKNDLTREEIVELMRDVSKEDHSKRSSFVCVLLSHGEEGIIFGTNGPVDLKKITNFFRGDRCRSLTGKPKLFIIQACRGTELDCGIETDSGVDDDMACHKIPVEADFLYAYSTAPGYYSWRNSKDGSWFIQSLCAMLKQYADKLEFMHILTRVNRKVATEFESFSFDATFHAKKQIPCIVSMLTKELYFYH

C20/A4 = assay: In vitro inhibition of Chondrocyte cell line C20/A4 apoptosis at 25 uM of compound; type: functional, Homo sapiens
In short: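 Immortalized human chondrocyte line C20/A4 seeded at 20 000 cells/well overnight, then exposed 24 h to 4 μg/mL camptothecin with or without compound. Floating and adherent cells combined and lysed 30 min at 4 °C, then clarified at 14000g. Mono- and oligonucleosome DNA fragments measured by cell death ELISA; result expressed as % inhibition of apoptosis.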

Jurkat (Homo sapiens) [1] = assay: In vitro inhibition of Jurkat cell apoptosis at 50 uM of compound
Jurkat (Homo sapiens) [2] = assay: In vitro inhibition of Jurkat cell apoptosis at 10 uM of compound

Compound	Ki (Caspase-1)	Ki (Caspase-8)	Ki (Caspase-9)	Ki (Caspase-4)	Ki (Caspase-7)	IC50 (Caspase-3)	Inhibition (C20/A4)	Inhibition (Jurkat (Homo sapiens) [1])	Inhibition (Jurkat (Homo sapiens) [2])
CN(CC1CCCN1S(=O)(=O)c1ccc2c(c1)C(=O)C(=O)N2)c1ccccc1 (stereo unspecified)	> 50 µM	> 50 µM	> 50 µM	> 50 µM	10 µM	5.5 µM			
COC[C@@H]1CCCN1S(=O)(=O)c1ccc2c(c1)C(=O)C(=O)N2	> 25 µM	> 25 µM	1.1 µM	> 25 µM	0.17 µM	0.12 µM		54%	22%

More lines, main results first:

Ki (Caspase-1)	Ki (Caspase-8)	Ki (Caspase-9)	Ki (Caspase-4)	Ki (Caspase-7)	IC50 (Caspase-3)	Compound	Inhibition (C20/A4)	Inhibition (Jurkat (Homo sapiens) [1])	Inhibition (Jurkat (Homo sapiens) [2])
21 µM	80 µM	0.85 µM	30 µM	0.047 µM	0.031 µM	O=C1Nc2ccc(S(=O)(=O)N3CCC[C@H]3CNc3ccccc3)cc2C1=O	96%	61%	8%
17 µM	49 µM	1.2 µM	33 µM	0.047 µM	0.044 µM	O=C1Nc2ccc(S(=O)(=O)N3CCC[C@H]3COc3ccccc3)cc2C1=O	83%	82%	51%
> 5 µM	> 5 µM	0.12 µM	> 5 µM	0.006 µM	0.0025 µM	O=C1C(=O)N(Cc2ccccc2)c2ccc(S(=O)(=O)N3CCC[C@H]3COc3ccccc3)cc21	84%	47%	27%
